Screening results (PubChem)
Most compounds without a hit are left out; they make up all but 3.8% or so of the library.
KCNK9 inh – human KCNK9 channel inhibition | HEK293 KCNK9, FluxOR thallium flux fluorescence; active compounds read low | Q9NPC2 | B-score at 10 µM | 310,000 compounds, 1.2% hits | AID 488922;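 active = ratio B-score over 3 SD below the library mean, with starting fluorescence within 5 SD of its mean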;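 also: negative B-score means less thallium flux so channel inhibition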
KCNQ1 pot – potentiators or activators of human KCNQ1 potassium channel; AID 2648; 310,000 compounds, 0.35% hits; B-score at 10 µM; P51787; CHO-K1 KCNQ1, thallium flux FluxOR fluorescence; active compounds read high;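 active = fluorescence ratio B-score, a plate-corrected score, at least three library SD, with initial intensity B-score within 5 SD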
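Medium – assay buffer, equal DMSO in all wells · Material – CHO-K1 cell line with stable KCNQ1 potassium channel expression · Signal – kinetic FluxOR thallium fluorescence, 10-s 1-Hz baseline, 110-s post-stimulus read · Compound – single concentration per compound, DMSO matched to controls · Schedule – 37 °C overnight plating, 90-min dark dye load, 20-min compound pretreatment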
KCNK3 inh – human KCNK3 channel inhibition, primary screen | CHO-KCNK3 thallium flux, FluxOR fluorescence; active compounds read low | 340,000 compounds, 0.84% hits | B-score at 10 µM | AID 602410 | O14649;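 active = B-score under library mean minus 4 SD, starting fluorescence ratio at most library mean plus 5 SD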;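 also: more negative B-score means stronger inhibition of thallium flux through KCNK3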
Kir21 inh – Kir2.1 (mouse) channel inhibition | HEK293-Kir2.1, FluxOR thallium flux fluorescence; active compounds read low | 310,000 compounds, 0.85% hits | P35561 | AID 1672 | B-score at 10 µM;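 active = fluorescence ratio B-score at or below minus 3 SD of library scores, with starting-brightness B-score within 2 SD, cut at about -4.2 in these data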;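 also: channel flux triggered by added potassium and thallium sulfate stimulus; B-score of peak minus minimum fluorescence over baseline after thallium stimulus; more negative B-score means stronger Kir2.1 block with less thallium influx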
KCNQ1 inh – blocks the human KCNQ1 potassium channel; CHO-K1 KCNQ1, FluxOR thallium flux fluorescence; active compounds read high; B-score at 10 µM; 310,000 compounds, 1.3% hits;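 active = compounds whose thallium flux B-score, printed positive for inhibition, exceeds three library SD while starting fluorescence stays within three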;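 also: channel opened by potassium depolarization with thallium stimulus after 20 min compound exposure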
hERG protect – shields human hERG channel from block by proarrhythmic agents. CHO-hERG, FluxOR thallium flux, dofetilide IC70 present. Q12809. activation (rescue from dofetilide block), less the hit threshold, % at 10 µM. AID 1511. 310,000 compounds, 0.51% hits;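 active = activation above the mean of controls blocked by dofetilide plus 5 SD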;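 also: thallium influx through hERG after potassium depolarization seen as dye fluorescence rise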
Target sequence (Q12809 whole entry, looked up): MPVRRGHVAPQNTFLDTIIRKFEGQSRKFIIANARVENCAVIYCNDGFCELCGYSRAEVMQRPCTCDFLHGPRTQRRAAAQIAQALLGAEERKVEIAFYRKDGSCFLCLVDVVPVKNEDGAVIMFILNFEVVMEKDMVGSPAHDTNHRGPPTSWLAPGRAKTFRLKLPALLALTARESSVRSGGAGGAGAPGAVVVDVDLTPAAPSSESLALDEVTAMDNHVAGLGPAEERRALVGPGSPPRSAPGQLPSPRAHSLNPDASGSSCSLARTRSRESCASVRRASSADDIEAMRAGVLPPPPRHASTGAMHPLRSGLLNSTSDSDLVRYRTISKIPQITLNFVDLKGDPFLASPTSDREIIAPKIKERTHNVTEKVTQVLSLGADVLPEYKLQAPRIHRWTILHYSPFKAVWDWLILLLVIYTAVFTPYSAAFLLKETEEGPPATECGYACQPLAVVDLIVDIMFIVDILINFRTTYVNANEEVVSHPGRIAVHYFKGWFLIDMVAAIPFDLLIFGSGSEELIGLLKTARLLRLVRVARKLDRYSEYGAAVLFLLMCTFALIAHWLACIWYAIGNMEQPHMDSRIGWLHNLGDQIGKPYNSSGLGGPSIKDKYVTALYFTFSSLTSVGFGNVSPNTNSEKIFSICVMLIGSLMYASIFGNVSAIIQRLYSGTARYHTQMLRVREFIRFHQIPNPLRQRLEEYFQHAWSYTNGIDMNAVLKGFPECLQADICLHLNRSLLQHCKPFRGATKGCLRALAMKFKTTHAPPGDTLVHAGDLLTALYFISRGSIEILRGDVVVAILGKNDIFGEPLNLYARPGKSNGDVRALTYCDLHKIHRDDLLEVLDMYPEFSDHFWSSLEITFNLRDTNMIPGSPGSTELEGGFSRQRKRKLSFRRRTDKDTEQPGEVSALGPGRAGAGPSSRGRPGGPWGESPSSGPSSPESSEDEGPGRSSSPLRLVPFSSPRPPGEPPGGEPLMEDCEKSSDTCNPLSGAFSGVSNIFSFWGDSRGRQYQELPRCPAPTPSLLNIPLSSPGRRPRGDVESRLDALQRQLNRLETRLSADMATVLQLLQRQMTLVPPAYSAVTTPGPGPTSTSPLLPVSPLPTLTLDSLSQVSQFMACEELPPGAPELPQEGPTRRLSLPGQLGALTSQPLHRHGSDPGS
KCNQ1 inh valid – human KCNQ1 channel inhibition, validation assay | shares compounds with KCNQ1 inh | KCNQ1 cell line, FluxOR thallium flux fluorescence | inhibition, % at 10 µM | 1,600 compounds, 93% hits | AID 588353;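 active = primary screen active, with duplicate mean exceeding buffer control mean plus 3 SD of buffer wells, cut at about 28% in these data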;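 also: 0% = buffer control ratio and 100% = XE991 inhibitor control ratio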
CHO KCNQ1 ctr – KCNQ1 inhibitor counter-screen hit in parental CHO cells; fluorescence ratio (Tl flux) at 10 µM; shares compounds with KCNQ1 inh; AID 588366; 1,600 compounds, 21% hits; parental CHO-K1, FluxOR thallium flux fluorescence ratio; active compounds read low; zero means no signal rise above baseline;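 active = mean of duplicate thallium-flux fluorescence ratios in parental host cells more than 5 SD below the buffer control mean, cut at about 0.38 in these data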;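 also: ratio is peak minus minimum fluorescence divided by baseline fluorescence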
KCNQ1 APC inh – confirmation of human KCNQ1 potassium channel inhibitors by electrophysiology; shares compounds with KCNQ1 inh; KCNQ1-CHO cells, automated patch clamp current; calls only at 10 µM; 490 compounds, 20% hits;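 active = KCNQ1 current drop exceeding 3 SD of negative control wells, seen in both duplicate runs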;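 also: steady state current during a 2 s step from -80 to +40 mV; negative values mean current inhibition and positive values mean potentiation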
KCNQ2 spec – rat KCNQ2 inhibition in KCNQ1 inhibitor specificity screen | shares compounds with KCNQ1 inh | KCNQ2 cells, FluxOR thallium flux fluorescence | inhibition, % at 10 µM | 1,600 compounds, 71% hits | AID 651746;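 active = mean percent inhibition of the KCNQ2 thallium signal more than 5 SD above the buffer-only control wells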;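 also: KCNQ2 expressed in CHO cells; 0% = buffer control wells and 100% = XE-991 inhibitor control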
KCNQ1 KCNE1 spec – human KCNQ1/KCNE1 inhibition in KCNQ1 specificity screen; shares compounds with KCNQ1 inh; KCNQ1/KCNE1 cells, FluxOR thallium flux fluorescence; inhibition, % at 10 µM; 1,600 compounds, 77% hits;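 active = mean percent inhibition of duplicate wells above the buffer-only control mean plus 3 SD of those controls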;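 also: 0% = buffer only wells and 100% = XE-991 inhibitor control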
Numbers without * were called inactive; i = inactive; / = no result shown; + = active, no number.

SMILES	KCNK9 inh	KCNQ1 pot	KCNK3 inh	Kir21 inh	KCNQ1 inh	hERG protect	KCNQ1 inh valid	CHO KCNQ1 ctr	KCNQ2 spec	KCNQ1 KCNE1 spec	others
Cc1ccc2nc(-c3ccc(NC(=O)c4ccco4)cc3)[nH]c2c1	i	i	i	-0.31	i	-7	/	/	/	/
Nn1c(=S)[nH]c2sc3c(c2c1=O)CCCC3	i	i	i	0.49	i	-3	/	/	/	/
CC(C)(C)c1ccc(S(=O)(=O)N2CCC(c3nc4ccc(Cl)cc4[nH]3)CC2)cc1	i	i	i	2.1	10*	-4	117*	0.43	101%*	108%*
Cc1cc(NC2CCCCC2)nc2ccccc12	i	i	i	-0.68	6*	-19	58*	0.45	59%*	49%*
Cc1ccc(S(=O)(=O)N/N=C/c2ccccc2F)cc1[N+](=O)[O-]	i	i	i	-0.03	i	1	/	/	/	/
CC(C)Cc1cc(C(=O)N2CCN(C(c3ccccc3)c3ccccc3)CC2)no1	i	i	i	1.1	7*	-9	136*	0.44	109%*	176%*	KCNQ1 APC inh=i
CCOC(=O)c1cc(C#N)c(SCc2cccc3ccccc23)nc1C	i	i	i	0.57	i	-7	/	/	/	/
O=C(c1cc(COc2cccc(C(F)(F)F)c2)on1)N1CCC(c2ccncc2)CC1	i	i	i	-0.58	12*	-15	128*	0.47	80%*	106%*	KCNQ1 APC inh=i
O=C(Nc1ccc(OC(F)F)c(Cl)c1)Nc1ccc2c(c1)OCO2	i	i	i	-1.6	7*	-3	84*	0.45	i	i
COc1ccc(CNC(=O)c2csc(Cc3ccccc3)n2)cc1	i	i	i	-4.2	i	-9	/	/	/	/
O=C(Cc1cccs1)Nc1ccc(F)cc1	i	i	i	0.05	i	-2	/	/	/	/
N#CC1=C(N)N(c2ccccc2)C(c2ccco2)C1(C#N)C#N (configuration not stated)	i	i	i	-0.01	i	-4	/	/	/	/
CCCCn1nnc(NC(=S)NC(=O)c2ccc(OCC)c([N+](=O)[O-])c2)n1	i	i	i	-0.98	i	-6	/	/	/	/
Cc1ccccc1OCc1nnc(SCC(=O)O)n1-c1ccccc1	i	i	i	-0.07	i	-2	/	/	/	/
Cn1cncc1C(=O)c1ccccc1	i	i	i	1.2	i	-9	/	/	/	/
CCc1ccc2[nH]c(C(=O)Nc3ccc(Br)c(C)n3)cc2c1	i	i	i	0.08	i	-6	/	/	/	/
Oc1ccc2nnc3c(Br)cnn3c2c1	i	i	i	-16	24*	-44	+	0.042*	i	i
CSc1ccc(C2C(C(=O)c3ccco3)=C(O)C(=O)N2c2nnc(SC)s2)cc1 (configuration not stated)	i	i	i	-0.04	i	-6	/	/	/	/
COc1cccc(-c2csc(N3CCN(C(=O)NC45CC6CC(CC(C6)C4)C5)CC3)n2)c1	i	i	i	0	8*	-11	102*	0.43	106%*	136%*
COc1cc(OC)cc(-c2c(-c3cccs3)c3cc(-c4ccc5c(c4)OCCO5)ccc3n2C)c1	/	/	i	/	/	/	/	/	/	/
O=C(Nc1ccc(Cl)cc1)Nc1ccc2c(c1)N1CCN=C1S2	i	i	i	-1.8	12*	-26	106*	0.45	65%*	110%*	KCNQ1 APC inh=i
COc1ccccc1C(=O)Nc1ccon1	i	i	i	0.01	i	-7	/	/	/	/
CCOc1ccccc1N1CCN(C(=S)NC(=O)C23CC4CC(CC(C4)C2)C3)CC1	i	i	i	-0.45	i	-6	/	/	/	/
O=C(Nc1ccccc1)Nc1cc(Cl)cc(Cl)c1	i	i	i	0.34	10*	-14	28*	0.52	78%*	i
CSc1nsc(/C=C/Nc2ccc(C)cc2)c1C#N	i	i	i	-0.31	7*	-10	0	0.51	i	57%*
SMILES	KCNK9 inh	KCNQ1 pot	KCNK3 inh	Kir21 inh	KCNQ1 inh	hERG protect	KCNQ1 inh valid	CHO KCNQ1 ctr	KCNQ2 spec	KCNQ1 KCNE1 spec	others
Cn1c(O)c(/C=N/NC(=O)c2cc3ccccc3cc2O)c2ccccc21	i	i	i	-6.3	17*	-24	101*	0.32*	i	i
CC1CCN(CCCOc2ccc(Br)cc2Cl)CC1	i	i	i	-7.6*	7*	-13	62*	0.47	i	90%*
CC(C)(C)NS(=O)(=O)c1ccc(NC(=O)C2CC(=O)N(CCc3ccc(F)cc3)C2)cc1 (configuration not stated)	i	i	i	2	i	-5	/	/	/	/
CC(C)(C)c1nc(N2CCN(C(=O)c3ccco3)CC2)c2nnn(Cc3ccccc3)c2n1	i	i	i	0.53	7*	-9	118*	0.39	105%*	132%*	KCNQ1 APC inh=i
Cc1cc(O)c(CN2CCN(S(=O)(=O)c3cccs3)CC2)cc1C(C)C	/	/	i	/	/	/	/	/	/	/
CCCCn1c(N)c(N(CCOC)C(=O)COc2ccc(OCC)cc2)c(=O)[nH]c1=O	i	i	i	1.6	i	-11	/	/	/	/
CCCCCNC(=O)c1cccc(S(=O)(=O)N2CC3(C)CC2CC(C)(C)C3)c1 (configuration not stated)	i	i	i	1.7	7*	-13	86*	0.5	i	88%*
CCOC(=O)c1sc(NC(=O)CSc2ncn(-c3ccccc3)n2)nc1C	i	i	i	0.44	16*	-8	26*	0.52	i	i
N#CCSc1ccc2nc(-c3ccccc3)cn2n1	i	i	i	0.64	i	-8	/	/	/	/
COc1ccc(-c2csc3ncnc(N4CCN(S(=O)(=O)c5cccs5)CC4)c23)cc1	i	i	i	0.14	8*	-21	84*	0.43	100%*	76%*
CC(C)Cn1c(N)c(C(=O)COC(=O)CC23CC4CC(CC(C4)C2)C3)c(=O)n(C)c1=O	i	i	i	0	12*	-17	144*	0.3*	124%*	186%*
